eIF4E-4G inh – inhibitors of eIF4E and eIF4G interaction in translation initiation | TR-FRET eIF4E-eIF4GI(517-606) binding, 2 h | inhibition, % at 21.7 µM | hit rate 0.37% among 220,000 | AID 782;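 note: 0% = full FRET control wells and 100% = background wells lacking eIF4GI fragment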
14-3-3 Bad inh – disrupts binding of bovine 14-3-3 zeta to phospho-Bad peptide | TR-FRET 14-3-3zeta/Dy647-pBad peptide displacement, 1 h | inhibition, % at 21.7 µM | hit rate 0.71% among 220,000 | AID 781;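 active = inhibition above about 70%, limit read from the data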;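 note: 0% = full 14-3-3 plus peptide FRET controls and 100% = background without 14-3-3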
EBV gp42 block – blocks Epstein-Barr virus glycoprotein 42 binding | Q1HVG2 | Fluorescence polarization binding assay, mP read-out | inhibition, % (tested at 21.74 µM) | hit rate 0.42% among 220,000 | AID 1085; in the data active = inhibition above about 50%
WT yeast gro inh – growth inhibition of WT yeast, mitochondrial fusion screen | mitochondrial fusion phenotypic screen, WT strain | inhibition, % at 10 µM | hit rate 2.1% among 190,000; in the data active = inhibition above about 58%; tested in S. cerevisiae
p47phox inh – p47phox (human) inhibition | p47phox/p22phox peptide binding, fluorescence polarization, 2 h | inhibition, % at 24.7 µM | hit rate 0.53% among 220,000;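 note: 0% = p47phox with labelled peptide and 100% = labelled peptide alone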
RBBP9 inhibitor – human RBBP9 hydrolase inhibition; AID 1515; inhibition, % at 7.94 µM; recombinant RBBP9, FP-Rh probe fluorescence polarization; hit rate 0.2% among 220,000;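 active = inhibition above the campaign mean of all tested compounds plus 3 SD, cut at about 14% in these data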;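 note: plate controls were DMSO wells with RBBP9 for no effect and wells lacking RBBP9 protein for full effect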
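Test system – recombinant human RBBP9 · Input – RBBP9 2.5 µM in dispensing solution, pre-mixing · Medium – Tris buffer pH 8.0, NaCl, Pluronic · Schedule – preincubation 30 min plus labeling 45 min at 25 °C · Measured by – fluorescence polarization · Measure – % inhibition · Controls – DMSO and no-protein wells · Replicates – one well per compound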
Numbers without * were called inactive. A selection: hits, their analogues and other compounds. The true share with any hit is near 3.7%.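 Rule for the calls, unless noted: active = inhibition above about 30% (limit read from the data); inactive = the rest.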

COc1ccc2c(c1)c1nc3ccccc3nc1n2Cc1ccc(OC(C)C)c(OC)c1 was read as eIF4E-4G inh 3, 14-3-3 Bad inh 3, EBV gp42 block 80*, WT yeast gro inh 8, p47phox inh -28 and RBBP9 inhibitor -13.
`O=P(OC1CCCCC1)(OC1CCCCC1)C(O)c1ccc(Cl)cc1Cl` (configuration not stated) gave eIF4E-4G inh 4, 14-3-3 Bad inh -2, EBV gp42 block 12, WT yeast gro inh 15, p47phox inh -1 and RBBP9 inhibitor 2.
Screening COC(=O)N/N=C(\C)c1ccc(Br)cc1 returned eIF4E-4G inh 0, 14-3-3 Bad inh 5, EBV gp42 block 17, WT yeast gro inh -7, p47phox inh -3 and RBBP9 inhibitor 1.
Screening CCN(CC)c1ccc(/C=N/NC(=O)c2ccc3nc[nH]c3c2)cc1 returned eIF4E-4G inh 87*, 14-3-3 Bad inh 3, EBV gp42 block -17, p47phox inh -2 and RBBP9 inhibitor -4.
For OC(COCC1COc2ccccc2O1)CN1CCN(c2ccccc2F)CC1 (configuration not stated) the results were eIF4E-4G inh 8, 14-3-3 Bad inh 89*, EBV gp42 block -2, WT yeast gro inh 5, p47phox inh 5 and RBBP9 inhibitor -2.
For Cc1ccc(-c2csc3nc4c5ccccc5c(NCCCN(C)C)nn4c(=O)c23)cc1 the results were eIF4E-4G inh 11, 14-3-3 Bad inh 54, EBV gp42 block -6, WT yeast gro inh 33, p47phox inh 14 and RBBP9 inhibitor -13.
`CC1CC(C)CN(C2CCN(Cc3cccnc3)CC2)C1` (configuration not stated) gave eIF4E-4G inh 5, 14-3-3 Bad inh 79*, EBV gp42 block -1, WT yeast gro inh 63*, p47phox inh -8 and RBBP9 inhibitor -4.
For Clc1ccc(-c2nnc(-c3ccccc3)c(N3CCSCC3)n2)cc1 the results were eIF4E-4G inh 4, 14-3-3 Bad inh -13, EBV gp42 block -21, WT yeast gro inh 65*, p47phox inh -18 and RBBP9 inhibitor -2.
Screening C(=N\n1cnnc1)/c1ccc(N2CCOCC2)s1 returned eIF4E-4G inh 3, 14-3-3 Bad inh -4, EBV gp42 block -19, WT yeast gro inh 7, p47phox inh 43* and RBBP9 inhibitor -2.
For CCCCN1C(=O)/C(=C/C=C2\N(C)c3ccccc3C2(C)C)SC1=S the results were eIF4E-4G inh -1, 14-3-3 Bad inh 1, EBV gp42 block active, WT yeast gro inh 35, p47phox inh -246 and RBBP9 inhibitor 7.
For CC1(C)Cc2ccccc2/C(=C/C(=O)N2CCCCCC2)N1 the results were eIF4E-4G inh 12, 14-3-3 Bad inh 74*, EBV gp42 block -2, WT yeast gro inh 11, p47phox inh -2 and RBBP9 inhibitor -7.
C=CCOc1ccc2c(c1)c(=O)cc(C(=O)O)n2CC was read as eIF4E-4G inh 1, 14-3-3 Bad inh 2, EBV gp42 block -13, p47phox inh -9 and RBBP9 inhibitor 4.
For CC(C)c1ccc2c(c1)C(c1ccc(N3CCOCC3)cc1)=NNC(c1cccs1)=N2 the results were eIF4E-4G inh -1, 14-3-3 Bad inh -5, EBV gp42 block -1, WT yeast gro inh 40, p47phox inh -18 and RBBP9 inhibitor -4.
For Cc1ccc(C)c(N2CCN(C(=O)Cc3cn(C)c4ccccc34)CC2)c1 the results were eIF4E-4G inh 6, 14-3-3 Bad inh 15, EBV gp42 block 24, WT yeast gro inh 63*, p47phox inh -12 and RBBP9 inhibitor 0.
COc1ccc(OC)c(Nc2nc(-c3cccs3)cs2)c1 was read as eIF4E-4G inh -4, 14-3-3 Bad inh -20, EBV gp42 block 7, WT yeast gro inh 37, p47phox inh -12 and RBBP9 inhibitor 4.
`COc1ccc(-c2cc(N3C(=O)Nc4ccccc4N3O)n[nH]2)cc1` gave eIF4E-4G inh 0, 14-3-3 Bad inh 4, EBV gp42 block -5, WT yeast gro inh -13, p47phox inh 2 and RBBP9 inhibitor -3.
For COc1ccc(C(CCNCc2ccc(F)cc2)c2ccc(F)cc2)cc1 (configuration not stated) the results were eIF4E-4G inh 18, 14-3-3 Bad inh -10, EBV gp42 block -16, WT yeast gro inh 59*, p47phox inh -12 and RBBP9 inhibitor -11.
`CC1CCc2c(sc(NC(=O)COC(=O)C3CCCO3)c2C#N)C1` (configuration not stated) gave eIF4E-4G inh -2, 14-3-3 Bad inh -2, EBV gp42 block 5, WT yeast gro inh 19, p47phox inh -4 and RBBP9 inhibitor -1.
